Calls of active or inactive are those of the source. No cut-off for these calls is given here.
Key:
MES-SA [1] = assay: Cytotoxicity against human MES-SA cells assessed as inhibition of cell proliferation incubated for 72 hrs by MTT assay; type: functional, cell-based
Summary of the method: (§1)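 Cells were seeded (10000/well for A2780, 5000/well for MES-SA/Dx5 and KB-3-1/V1) and left to attach 12 h, then exposed to compound for 72 h. Medium was removed, and MTT (0.83 mg/mL) was added for 1 h at 37 °C. Cells were lysed in DMSO and absorbance read at 540 nm. Signal was corrected for unstained lysate background, normalized to untreated cells, and IC50 taken from a sigmoidal dose-response fit.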

MES-SA/Dx5 [2] = assay: Cytotoxicity against human MES-SA/DX5 cells assessed as inhibition of cell proliferation incubated for 72 hrs by MTT assay; type: functional, cell-based; details: for IC50: MES-SA/Dx5, 72 h; summary of the method: as §1
MES-SA [3] = assay: Cytotoxicity against human MES-SA cells assessed as inhibition of cell proliferation at <50 uM incubated for 72 hrs by MTT assay; type: functional, cell-based; details: dose microM <50, time 72.0 hrs; summary of the method: as §1
MES-SA/Dx5 [4] = assay: Cytotoxicity against human MES-SA/DX5 cells assessed as inhibition of cell proliferation at <50 uM incubated for 72 hrs by MTT assay; type: functional, cell-based; details: dose microM <50, time 72.0 hrs; summary of the method: as §1
KB 3-1 [5] = assay: Cytotoxicity against human KB-3-1 cells assessed as inhibition of cell proliferation incubated for 72 hrs by MTT assay; type: functional, cell-based; details: for IC50: KB 3-1, 72 h; summary of the method: as §1
KB-V1 [6] = assay: Cytotoxicity against human KB-V1 cells assessed as inhibition of cell proliferation incubated for 72 hrs by MTT assay; type: functional, cell-based; details: for IC50: KB-V1, 72 h; summary of the method: as §1
MES-SA [7] = assay: Cytotoxicity against human MES-SA cells assessed as inhibition of cell proliferation at >=50 uM incubated for 72 hrs by MTT assay; type: functional, cell-based; details: dose microM >=50, time 72.0 hrs; summary of the method: as §1
MES-SA/Dx5 [8] = assay: Cytotoxicity against human MES-SA/DX5 cells assessed as inhibition of cell proliferation at >=50 uM incubated for 72 hrs by MTT assay; type: functional, cell-based; details: dose microM >=50, time 72.0 hrs; summary of the method: as §1
KB 3-1 [9] = assay: Cytotoxicity against human KB-3-1 cells assessed as inhibition of cell proliferation at >=50 uM incubated for 72 hrs by MTT assay; type: functional, cell-based; details: dose microM >=50, time 72.0 hrs; summary of the method: as §1
KB-V1 [10] = assay: Cytotoxicity against human KB-V1 cells assessed as inhibition of cell proliferation at >=50 uM incubated for 72 hrs by MTT assay; type: functional, cell-based; details: dose microM >=50, time 72.0 hrs; summary of the method: as §1
MES-SA [11] = assay: Cytotoxicity against human MES-SA cells transfected with mCherry fluorescent protein assessed as inhibition of cell proliferation incubated for 72 hrs by fluorescent assay; type: functional, cell-based; details: Homo sapiens, MES-SA, 72 h; read-out: IC50
Summary of the method: (§2)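 MES-SA and MES-SA/Dx5 cells were made to stably express mCherry by lentiviral transduction. Cells were seeded at 5000 (96-well) or 2500 (384-well) per well, allowed to attach 24 h, then treated with compound dilutions for 72 h. Viability was read as fluorescence, excitation 585 nm, emission 610 nm.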

MES-SA/Dx5 [12] = assay: Cytotoxicity against human MES-SA/DX5 cells transfected with mCherry fluorescent protein assessed as inhibition of cell proliferation incubated for 72 hrs by fluorescent assay; type: functional, cell-based; details: Homo sapiens, MES-SA/Dx5, 72 h; read-out: IC50; summary of the method: as §2
A2780 = assay: Cytotoxicity against human A2780 cells assessed as inhibition of cell proliferation incubated for 72 hrs by MTT assay; type: functional, cell-based; details: A2780, 72 h; summary of the method: as §1
[13] = Cytotoxicity against human A2780adr cells assessed as inhibition of cell proliferation incubated for 72 hrs by MTT assay; type: functional, cell-based; details: A2780 ADR; summary of the method: as §1
MES-SA/Dx5 [14] = assay: Cytotoxicity against human MES-SA/DX5 cells incubated for 72 hrs in presence of efflux pump inhibitor, Tariquidar by MTT assay; type: functional, cell-based
Summary of the method: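 Run as the 72 h MTT viability readout (12 h attachment, MTT 0.83 mg/mL for 1 h, DMSO lysis, A540), with the P-gp inhibitor Tariquidar at 1 µM co-present. IC50 came from sigmoidal fits of 2 to 4 independent experiments.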

MES-SA/Dx5 [15] = assay: Reduction in P-gp expression in human MES-SA/DX5 cells at IC20 concentration incubated for 5 days by calcein-AM staining based flow cytometric analysis; type: functional, cell-based; details: time 5.0 day
Summary of the method: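 MES-SA/Dx5 cells were grown 5 days with compound at IC20 values calculated from viability assays, then recovered in drug-free medium refreshed every fifth day. At 80% confluency, cells were stained with Calcein AM with or without verapamil, with TO-PRO-3 excluding dead cells, and analysed by flow cytometry for the P-gp-negative fraction.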

MES-SA/Dx5 [16] = assay: Reduction in P-gp expression in human MES-SA/DX5 cells measured after 5 rounds of treatment by DAPI staining based immunocytochemistry analysis; type: functional, cell-based
Summary of the method: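 Treated cells were plated in chamber slides, fixed after 1 day in 4% paraformaldehyde for 15 min, and blocked 1 h (BSA, fish gelatin, goat serum, Triton X-100). They were stained with anti-P-gp MRK16 (1:500, 1 h), then PE goat anti-mouse IgG (1:250, 1 h), with DAPI 1 µM for 10 min. Imaging used fluorescence and confocal microscopy.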

[17] = Selectivity ratio of IC50 for human MES-SA cells to IC50 for human MES-SA/DX5 cells incubated for 72 hrs by MTT assay; type: functional
Summary of the method: (§3)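 The selectivity ratio is the IC50 in P-gp-negative parental cells divided by the IC50 in the P-gp-positive resistant partner.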

[18] = Selectivity ratio of IC50 for human MES-SA cells transfected with mCherry to IC50 for human MES-SA/DX5 cells transfected with mCherry incubated for 72 hrs by fluorescent assay; type: functional
[19] = Selectivity ratio of IC50 for human KB-3-1 cells to IC50 for human KB-V1 cells incubated for 72 hrs by MTT assay; type: functional; summary of the method: as §3
[20] = Selectivity ratio of IC50 for human A2780 cells to IC50 for human A2780adr cells incubated for 72 hrs by MTT assay; type: functional; summary of the method: as §3
MES-SA/Dx5 [21] = assay: Cytotoxicity against human MES-SA/DX5 cells transfected with mCherry fluorescent protein incubated for 72 hrs in presence of efflux pump inhibitor, Tariquidar by fluorescence assay; type: functional, cell-based
Summary of the method: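 The mCherry-expressing cells (lentiviral) were seeded at 5000 or 2500 per well, attached for 24 h, and exposed 72 h to compounds with Tariquidar coadministered. Live-cell signal was fluorescence at 585 nm excitation and 610 nm emission.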

KB-V1 [22] = assay: Cytotoxicity against human KB-V1 cells assessed as inhibition of cell proliferation incubated for 72 hrs in presence of efflux pump inhibitor, Tariquidar by MTT assay; type: functional, cell-based
A2780 ADR = assay: Cytotoxicity against human A2780adr cells assessed as inhibition of cell proliferation incubated for 72 hrs in presence of efflux pump inhibitor, Tariquidar by MTT assay; type: functional, cell-based

## COc1ccc(NC(=S)NNC(=S)Nc2ccc(OC)cc2)cc1
MES-SA [1]
  pIC50: inactive
MES-SA/Dx5 [2]
  pIC50: inactive
MES-SA [3]
  Activity: inactive
MES-SA/Dx5 [4]
  Activity: inactive

## COc1ccc(NC(=S)NNc2nc3ccccc3s2)cc1
MES-SA [1]
  pIC50: inactive
MES-SA/Dx5 [2]
  pIC50: inactive
KB 3-1 [5]
  pIC50: inactive
KB-V1 [6]
  pIC50: inactive
MES-SA [7]
  Activity: inactive
MES-SA/Dx5 [8]
  Activity: inactive
KB 3-1 [9]
  Activity: inactive
KB-V1 [10]
  Activity: inactive

## O=C1Nc2ccccc2/C1=N/NC(=S)Nc1ccc([N+](=O)[O-])cc1
MES-SA [1]; read-out: IC50
  IC50: 9.17 µM
MES-SA [1]; read-out: pIC50 (converted)
  IC50: 8.51 µM
MES-SA/Dx5 [2]; read-out: IC50
  IC50: 4.74 µM
MES-SA/Dx5 [2]; read-out: pIC50 (converted)
  IC50: 4.68 µM
MES-SA [11]
  IC50: 15.8 µM
MES-SA/Dx5 [12]
  IC50: 7.55 µM
KB 3-1 [5]; read-out: IC50
  IC50: 8.2 µM
KB 3-1 [5]; read-out: pIC50 (converted)
  IC50: 7.76 µM
KB-V1 [6]; read-out: IC50
  IC50: 4.58 µM
KB-V1 [6]; read-out: pIC50 (converted)
  IC50: 4.47 µM
A2780; read-out: IC50
  IC50: 25.7 µM
A2780; read-out: pIC50 (converted)
  IC50: 24.5 µM
[13]; read-out: IC50
  IC50: 8.78 µM
[13]; read-out: pIC50 (converted)
  IC50: 8.91 µM
MES-SA/Dx5 [14]
  Activity: inactive
MES-SA/Dx5 [15]
  inhibition: Active
MES-SA/Dx5 [16]
  inhibition: Active
[17]
  Ratio IC50: 1.77
[18]
  Ratio IC50: 3.55
[19]
  Ratio IC50: 1.82
[20]
  Ratio IC50: 2.98
MES-SA/Dx5 [21]
  Activity: inactive
KB-V1 [22]
  Activity: inactive
A2780 ADR
  Activity: inactive

From ChEMBL document CHEMBL4715714, “Design, synthesis and biological evaluation of thiosemicarbazones, hydrazinobenzothiazoles and arylhydrazones as anticancer agents with a potential to overcome multidrug resistance” (Eur J Med Chem, 2016)
